16 molecules from ChEMBL document CHEMBL1129585, “Synthesis and biological activity of conformationally restricted analogs of milnacipran: (1S,2R)-1-phenyl-2-[(S)-1-aminopropyl]-N,N-diethylcyclopropanecarboxami de, an efficient noncompetitive N-methyl-D-aspartic acid receptor antagonist” (J Med Chem, 1996) can be followed below.

In test [1] the target is Glutamate NMDA receptor. Description: Inhibition of [3H]-MK-801 binding to NMDA receptor from rat cerebral cortical synaptic membrane.
For test [2], the species on record is Rattus norvegicus. The experiment in a line: Ratio of 5 HT inhibition to NMDA receptor binding.
Test [3] addresses Sodium-dependent serotonin transporter (Rattus norvegicus, UniProt P31652). Description: Inhibition of [3H]-paroxetine binding on serotonin transporter of rat cerebral cortical synaptic membrane. In short, it runs like this:
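Rat cerebral cortical synaptic membranes incubated with test agent at various concentrations, [³H]paroxetine 2 nM, in 50 mM Tris-HCl pH 7.4 with 120 mM NaCl and 5 mM KCl, 20 °C for 45 min. Stopped by rapid filtration on polyethylenimine-presoaked glass-fiber filters, washed with cold Tris-HCl. Bound radioactivity counted. Result given as Ki.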

For test [4], the target named is Glutamate receptor ionotropic, NMDA 2C (Rattus norvegicus) (UniProt Q00961). The experiment in a line: (§1) Percentage inhibition of N-methyl-D-aspartic acid (NMDA) receptor produced by oocytes. It counts as cell-based. The following applies: Xenopus laevis; Oocyte; concentration not given here. The gist of the method: (§2)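 Xenopus oocytes injected with whole-brain mRNA from 10-day-old Wistar rats (guanidine/CsCl extraction), then two-electrode voltage-clamped with 3 M KCl-filled electrodes. Currents evoked by 30 µM NMDA plus 10 µM Gly with test agent present at different concentrations. Block of the NMDA response recorded as percent inhibition or IC50.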

For test [5], the target named is Glutamate receptor ionotropic, NMDA 2C (Rattus norvegicus, UniProt Q00961). Description: Concentration required to inhibit of N-methyl-D-aspartic acid (NMDA) receptor produced by oocytes. The test is classed as functional, cell-based, Oocyte. In short, it runs like this: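 Xenopus oocytes were injected with whole-brain mRNA from 10-day-old Wistar rats, extracted by the guanidine/CsCl method. They were two-electrode voltage-clamped with electrodes filled with 3 M KCl. Currents were evoked by 30 µM NMDA plus 10 µM Gly in the presence of test compound at different concentrations. The read-out was block of the NMDA response, given as IC50 or percent inhibition.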

The target of test [6] is Glutamate receptor ionotropic, NMDA 2C (Rattus norvegicus) (UniProt Q00961). The description is as §1. The following applies: Xenopus laevis; Oocyte; concentration not given here. It counts as functional, cell-based. The gist of the method:
as §2

Glutamate receptor ionotropic, NMDA 2C, sequence (Q00961 whole entry): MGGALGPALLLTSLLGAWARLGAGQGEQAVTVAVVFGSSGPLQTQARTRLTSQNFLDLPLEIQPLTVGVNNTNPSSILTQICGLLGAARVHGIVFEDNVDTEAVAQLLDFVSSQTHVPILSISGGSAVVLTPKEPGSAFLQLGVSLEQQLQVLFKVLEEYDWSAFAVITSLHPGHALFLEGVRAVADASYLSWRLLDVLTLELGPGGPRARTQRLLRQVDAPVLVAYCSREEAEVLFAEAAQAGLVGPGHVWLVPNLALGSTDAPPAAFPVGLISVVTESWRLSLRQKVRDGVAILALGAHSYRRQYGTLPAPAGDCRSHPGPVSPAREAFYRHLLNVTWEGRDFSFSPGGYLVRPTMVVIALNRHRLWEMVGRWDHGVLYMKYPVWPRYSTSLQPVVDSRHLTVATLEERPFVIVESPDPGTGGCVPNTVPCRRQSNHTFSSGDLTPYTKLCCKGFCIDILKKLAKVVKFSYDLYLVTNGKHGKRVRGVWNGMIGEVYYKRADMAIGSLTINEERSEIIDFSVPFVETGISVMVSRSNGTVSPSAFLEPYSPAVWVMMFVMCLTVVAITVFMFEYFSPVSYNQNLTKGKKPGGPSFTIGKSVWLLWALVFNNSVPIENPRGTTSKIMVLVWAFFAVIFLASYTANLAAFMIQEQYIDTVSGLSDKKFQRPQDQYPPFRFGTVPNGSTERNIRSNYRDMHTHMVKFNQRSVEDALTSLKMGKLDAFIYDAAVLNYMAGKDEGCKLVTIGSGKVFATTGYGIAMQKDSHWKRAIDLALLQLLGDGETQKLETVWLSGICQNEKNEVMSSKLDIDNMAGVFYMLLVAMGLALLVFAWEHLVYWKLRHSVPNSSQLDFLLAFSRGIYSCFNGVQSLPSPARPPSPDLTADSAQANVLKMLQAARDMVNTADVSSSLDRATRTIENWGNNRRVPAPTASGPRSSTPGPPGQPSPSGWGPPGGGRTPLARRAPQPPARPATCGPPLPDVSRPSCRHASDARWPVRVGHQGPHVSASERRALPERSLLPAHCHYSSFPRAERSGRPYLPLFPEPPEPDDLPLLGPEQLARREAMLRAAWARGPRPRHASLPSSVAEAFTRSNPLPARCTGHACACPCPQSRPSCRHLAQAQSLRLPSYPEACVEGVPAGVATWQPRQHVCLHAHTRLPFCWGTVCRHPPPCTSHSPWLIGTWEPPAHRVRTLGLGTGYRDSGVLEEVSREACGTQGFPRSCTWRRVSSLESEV
Sodium-dependent serotonin transporter, sequence (P31652 whole entry): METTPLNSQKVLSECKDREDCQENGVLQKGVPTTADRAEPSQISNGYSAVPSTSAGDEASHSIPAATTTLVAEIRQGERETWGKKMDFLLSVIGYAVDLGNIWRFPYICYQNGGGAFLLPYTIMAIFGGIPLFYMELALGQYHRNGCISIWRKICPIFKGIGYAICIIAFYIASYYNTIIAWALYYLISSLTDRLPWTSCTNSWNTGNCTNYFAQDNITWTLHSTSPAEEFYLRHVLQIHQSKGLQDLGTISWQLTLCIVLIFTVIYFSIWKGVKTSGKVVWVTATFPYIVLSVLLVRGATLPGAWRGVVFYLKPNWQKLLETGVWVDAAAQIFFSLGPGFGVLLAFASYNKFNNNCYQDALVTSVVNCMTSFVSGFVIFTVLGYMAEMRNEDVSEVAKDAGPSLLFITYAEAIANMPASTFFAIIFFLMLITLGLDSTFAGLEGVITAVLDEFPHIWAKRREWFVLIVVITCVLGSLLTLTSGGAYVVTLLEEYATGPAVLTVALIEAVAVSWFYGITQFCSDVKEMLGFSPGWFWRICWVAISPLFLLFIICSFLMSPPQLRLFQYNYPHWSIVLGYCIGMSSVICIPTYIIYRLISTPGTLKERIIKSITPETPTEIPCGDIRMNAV
Glutamate receptor ionotropic, NMDA 2C (Rattus norvegicus), sequence (Q00961 20-1237 limits assumed): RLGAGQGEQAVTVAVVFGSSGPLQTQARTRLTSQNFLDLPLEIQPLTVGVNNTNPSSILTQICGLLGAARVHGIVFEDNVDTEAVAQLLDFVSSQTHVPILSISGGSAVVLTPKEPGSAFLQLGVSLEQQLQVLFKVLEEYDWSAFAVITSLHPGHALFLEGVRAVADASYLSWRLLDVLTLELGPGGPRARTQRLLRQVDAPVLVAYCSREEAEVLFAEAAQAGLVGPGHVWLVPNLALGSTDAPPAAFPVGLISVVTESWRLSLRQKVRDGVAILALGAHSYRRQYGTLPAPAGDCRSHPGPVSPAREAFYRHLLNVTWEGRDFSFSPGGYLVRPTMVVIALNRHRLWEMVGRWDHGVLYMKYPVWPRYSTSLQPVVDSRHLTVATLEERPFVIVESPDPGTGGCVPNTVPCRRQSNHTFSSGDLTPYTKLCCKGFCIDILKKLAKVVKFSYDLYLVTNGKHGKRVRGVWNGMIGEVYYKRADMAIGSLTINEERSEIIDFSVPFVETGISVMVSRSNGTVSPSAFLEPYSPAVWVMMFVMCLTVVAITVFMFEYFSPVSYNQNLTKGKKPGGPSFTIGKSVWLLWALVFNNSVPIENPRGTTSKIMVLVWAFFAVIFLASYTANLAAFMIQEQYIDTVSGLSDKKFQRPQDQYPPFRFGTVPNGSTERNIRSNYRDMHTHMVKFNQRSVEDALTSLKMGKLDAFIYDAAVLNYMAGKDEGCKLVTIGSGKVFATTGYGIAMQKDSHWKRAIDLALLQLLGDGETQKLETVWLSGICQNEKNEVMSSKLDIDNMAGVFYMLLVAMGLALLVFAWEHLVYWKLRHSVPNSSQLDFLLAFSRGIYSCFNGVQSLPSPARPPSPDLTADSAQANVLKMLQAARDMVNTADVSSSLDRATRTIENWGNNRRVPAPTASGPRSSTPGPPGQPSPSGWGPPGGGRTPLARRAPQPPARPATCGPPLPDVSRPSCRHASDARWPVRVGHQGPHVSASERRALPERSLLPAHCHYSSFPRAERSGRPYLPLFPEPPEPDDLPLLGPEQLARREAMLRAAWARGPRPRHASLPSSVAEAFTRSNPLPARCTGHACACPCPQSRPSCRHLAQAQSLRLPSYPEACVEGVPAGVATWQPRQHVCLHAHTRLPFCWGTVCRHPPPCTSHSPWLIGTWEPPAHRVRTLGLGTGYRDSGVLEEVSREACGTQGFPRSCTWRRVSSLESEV

Turning to `CCN(CC)C(=O)[C@@]1(c2ccccc2)C[C@H]1C(N)c1ccccc1` (some centres not stated), the IC50 (commonly the concentration that gives 50% inhibition) in test [1] is 17000 nM. In test [2], the Selectivity index was > 5.9. For the same molecule, the inhibition constant (Ki) (usually the dissociation constant of the complex between target and ligand, obtained from inhibition or displacement) in test [3] is > 100000 nM.
The molecule `CCN(CC)C(=O)[C@@]1(c2ccccc2)C[C@H]1C(N)CC(C)C` (some centres not stated) showed an IC50 in test [1] of 4200 nM. In addition, the Selectivity index in test [2] is > 24. For the same molecule, the Ki in test [3] is > 100000 nM.
Molecule `CCCC(N)[C@@H]1C[C@@]1(C(=O)N(CC)CC)c1ccccc1` (some centres not stated) returned an IC50 in test [1] of 1000 nM. Moreover, the Selectivity index in test [2] was found to be 37. Moreover, the Ki in test [3] was determined as 37000 nM.
For `C=CC(N)[C@@H]1C[C@@]1(C(=O)N(CC)CC)c1ccccc1` (some centres not stated) the same measures were 160 nM, 0.14 and 23 nM.
On to `C[C@]12N[C@H](Cc3ccccc31)c1ccccc12`, for which the inhibition (commonly the drop in the measured response relative to a control, in per cent) in test [4] was found to be 98%.
As to `CCN(CC)C(=O)[C@@]1(c2ccccc2)C[C@H]1C(C)N` (stereo in doubt; 2a), the IC50 worked out at 2300 nM in test [5] and 350 nM in test [1]. Further, in test [3], the inhibition constant (Ki) came out at 14 nM.
For `CCC(N)[C@@H]1C[C@@]1(C(=O)N(CC)CC)c1ccccc1` (stereo in doubt; 2b) the same measures were 2200 nM, 200 nM and 24000 nM.
Molecule `CCN(CC)C(=O)[C@@]1(c2ccccc2)C[C@H]1C(C)N` (stereo in doubt; 3a) displayed an IC50 in test [1] of 6500 nM. The molecule also displayed a Ki in test [3] of 2400 nM.
In the case of `CCC(N)[C@@H]1C[C@@]1(C(=O)N(CC)CC)c1ccccc1` (stereo in doubt; 3b), in test [3], the Ki is > 100000 nM.
Still for that read-out and setting: the value for `CCN(CC)C(=O)[C@]1(c2ccccc2)C[C@@H]1C(C)N` (stereo in doubt; form 1) was > 100000 nM.
With `CCC(N)[C@H]1C[C@]1(C(=O)N(CC)CC)c1ccccc1` (stereo in doubt; form 1), in test [5], the concentration for half-maximal inhibition (IC50) was 39000 nM. In test [3], the Ki is > 100000 nM.
Molecule `CCN(CC)C(=O)[C@]1(c2ccccc2)C[C@@H]1C(C)N` (stereo in doubt; form 2) yielded an IC50 in test [1] of 19000 nM. The molecule further yielded a Ki in test [3] of 170 nM.
As to `CCC(N)[C@H]1C[C@]1(C(=O)N(CC)CC)c1ccccc1` (stereo in doubt; form 2), the Ki in test [3] is > 100000 nM.
As to `CNC1(c2ccccc2Cl)CCCCC1=O` (configuration not stated) [KETAMINE], the half-inhibitory concentration (IC50) in test [1] was 610 nM.
For the molecule `CCN(CC)C(=O)[C@@]1(c2ccccc2)C[C@H]1CN` [LEVOMILNACIPRAN], in test [3], affinity was put at a Ki of 8.5 nM. In test [6], this molecule had an inhibition of 53%.
On to `c1ccc(C2(N3CCCCC3)CCCCC2)cc1` [PHENCYCLIDINE], for which the IC50 in test [1] is 9.8 nM.
